The full list was thinned out, with hits kept by preference.
NLRP3 yeast inh – blocks the NALP3 inflammasome reconstituted in yeast. Yeast reconstituted NLRP3/ASC/caspase-1, beta-gal luminescence, 24 h. inhibition, % at 10 µM. 0.39% of 330,000 active;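 active means inhibition of 50% or more; inactive means inhibition below 50%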;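 further: plate controls were induced DMSO wells for no effect and uninduced yeast grown without galactose for full effect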
T cruzi repl – blocks replication of Trypanosoma cruzi. T. cruzi beta-gal in NIH3T3, luminescence, 90 h. AID 1885. 1.4% of 300,000 active. inhibition, % (test concentration not listed);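 active means mean inhibition across valid replicates above about 55%, limit read from the data; inconclusive means mean below that limit but half or more replicates reach it; inactive means mean below it, under half of replicates reach it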;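 further: signal also drops with host cell toxicity which is not excluded here; 0% = plate median of DMSO wells and 100% = zero luminescence signal; higher percent means less beta-gal luminescence so fewer parasites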
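System – NIH/3T3 host cells with β-galactosidase reporter T. cruzi · Doses – single 50 nL compound addition per well in DMSO · Reagent – 5000 T. cruzi trypomastigotes/well · Medium – Low-serum DMEM with 2% FBS · Timing – ≥90 h infection period, 3 h prior cell attachment · Evaluation – parasite load inhibition, % · Technique – GalScreen luminescence, 60 min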
Calb FLC – affects C. albicans growth with fluconazole; C. albicans CaCi-2 + fluconazole, Alamar Blue growth, 48 h; growth inhibition, % (no concentration beside the values); 0.57% of 300,000 active;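 active means growth inhibition above about 58% in most replicates, limit read from the data, passing the limit was not always enough; inconclusive means exactly half the replicates above a set limit; inactive means most replicates below a set limit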;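 further: all wells also contain fluconazole at 8 µg/ml as a sub-toxic cotreatment; 0% = median of DMSO wells and 100% = median of geldanamycin control wells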
PolyA inh – inhibitors of polyadenylation in S. cerevisiae; activity score, % at 12 µM; S. cerevisiae SKY197-pL101 polyadenylation reporter, beta-gal luminescence; efflux-impaired pdr1/pdr3 knockout yeast; score 100 = 6 SD above DMSO; 0.02% of 300,000 active;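 active means lowest replicate activity score at least 50, where 100 means six control SD above control mean; inconclusive means lowest score under 50 but half or more replicates reach 50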;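 further: yeast exposed to compound for 9 h at 30 °C; higher score means more reporter readthrough which indicates perturbed polyadenylation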
NALP1 inh – inhibitors of NALP1 inflammasome in yeast | S. cerevisiae NALP1/ASC/caspase-1 growth, X-gal OD620, 72 h | inhibition, % at 10 µM | 0.61% of 280,000 active | AID 2071; in the data active means inhibition mostly above about 24%, no sharp cut-off; inactive means mostly below about 32%
L major viab – reduces viability of Leishmania major promastigotes. resazurin fluorescence viability. inhibition, % at 10 µM. AID 1063. 9% of 200,000 active; in the data active means inhibition above about 50%;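 further: promastigotes grown with compound for 44 hours at 28 °C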
An asterisk follows results filed as active; ? = inconclusive; nt = no result given.

SMILES	NLRP3 yeast inh	T cruzi repl	Calb FLC	PolyA inh	NALP1 inh	L major viab
COc1ccc(Cl)cc1S(=O)(=O)N1CCC(C(=O)NCCC2=CCCCC2)CC1	5	8	10	2	2	nt
N#C/C(=C\c1ccc(N2CCCCC2)c([N+](=O)[O-])c1)c1nn(-c2ccccc2)c(N)c1C#N	19	62*	-8	8	28	99*
O=[N+]([O-])c1ccc(N2CCN(S(=O)(=O)c3ccc(Cl)cc3)CC2)cc1NCc1cccnc1	11	60*	8	0	31	14
Cc1cccc(-c2nc(Nc3ccc(N4CCOCC4)cc3)c3ccccc3n2)c1	25	56*	5	-4	25	74*
Cc1ccc(-c2c(C(=O)NCc3ccc(F)cc3)oc(=O)c3ccccc23)cc1	18	5	4	-16	29	74*
COC(=O)c1ccc(N)c(N=CC2=C(O)CC(C)(C)CC2=O)c1	8	-13	-2	-15	23	-2
O=c1[nH]c(=S)ccn1C1OC(CO)C(O)C1O (stereo unspecified)	4	-1	5	2	nt	nt
S=C(N/N=C/c1ccccc1Cl)Nc1cccc(Cl)c1Cl	32	-4	-3	-15	nt	nt
O=C(COC(=O)c1ccccc1F)Nc1ccc(S(=O)(=O)N2CCOCC2)cc1	3	nt	nt	nt	nt	nt
CNC(=O)C(=O)Nc1cc2c3c(c1)CCN3C(=O)CC2	16	-5	0	7	8	nt
CC(=O)N(CCC1(C(C)C)CCOC(C)(C)C1)C(C)c1cccs1 (stereo unspecified)	17	14	0	6	-20	nt
CCN(CC1CCCN(CCc2cccc(OC)c2)C1)C(=O)c1ccc(COC)o1 (stereo unspecified)	15	77*	-3	5	-13	nt
CCN1CCN(C(=O)CCCn2c(C)c3cnn(-c4ccccc4)c(=O)c3c2C)CC1	4	-33	-1	0	12	69*
Cn1c(=O)n(CCCO)c(=O)c2c1nc1n2CCCN1Cc1ccccc1	4	-1	-1	-6	24	nt
Cn1cc(C(=O)c2ccc(F)cc2)cc1-c1nc2ccccc2n1C	24	-2	-15	-9	10	71*
CCOc1cc(/C=N/n2cnnc2)ccc1OS(=O)(=O)c1ccc(C)cc1	4	45	43	-1	2	79*
COc1ccc(NC(=S)N(CCCN2CCN(C)CC2)Cc2cccs2)cc1	11	3	4	14	30	4
Cc1ccc(S(=O)(=O)Nc2cccc3cccnc23)cc1	2	49	7	-35	-14	100*
O=[N+]([O-])c1ccccc1/C=C/CN1CCN(Cc2ccc3c(c2)OCO3)CC1	28	?	-20	-8	27	nt
CCCCN(C(=O)c1c(CC)noc1C)c1c(N)n(CCCC)c(=O)[nH]c1=O	10	-5	nt	-4	nt	nt
COc1ccc(Cc2noc(CN(C)CCN3CCc4ccccc4C3)n2)cc1OC	-8	25	-12	?	29*	1
Cc1nn(-c2ccccc2)c(N2CCCC2)c1/C=N/Nc1ccc(S(=O)(=O)Nc2ccccc2)cc1[N+](=O)[O-]	17	53	-2	3	nt	97*
CC(C)CNC(=O)C(=O)NNC(=O)c1ccco1	8	-15	-5	21	2	-7
Nc1ccccc1Nc1cc(-c2ccccc2)nn1-c1cccc(Cl)c1	22	58*	-14	12	25	7
O=C(Nc1ccc(Cl)cc1)C1CCN(C(=O)c2cccs2)CC1	-9	4	-13	-2	12	nt
SMILES	NLRP3 yeast inh	T cruzi repl	Calb FLC	PolyA inh	NALP1 inh	L major viab
COc1ccc(NC(=O)C(Sc2nnc(-c3ccncc3)n2-c2ccccc2C)c2ccccc2)cc1Cl (stereo unspecified)	1	49	32	-8	4	99*
Cc1ccc2c(Cn3ccnc3)cc(=O)oc2c1C	9	1	7	14	32	nt
COc1ccc(-c2nc(-c3ccc4c(c3)OCO4)[nH]c2-c2ccc(OC)cc2)cc1	10	49	21	-5	8	90*
C=CCNCCCOc1ccc(Cl)cc1C(C)(C)C	16	17	-70	-22	12	100*
Cc1ccc(NS(=O)(=O)c2cccc(C(=O)O)c2)cc1S(=O)(=O)N1CCOCC1	-2	13	-2	-2	12	57*
O=C(CSc1ncn[nH]1)Nc1cc(S(=O)(=O)N2CCCC2)ccc1Cl	11	0	-2	8	6	-5
Cc1nc(NC2=NCN(CC3CCCO3)CN2)nc2ccccc12 (stereo unspecified)	nt	nt	nt	nt	nt	1
COc1ccccc1N(C(=O)CNC(=O)c1ccco1)C(C(=O)NC1CCCC1)c1ccco1 (stereo unspecified)	7	-9	2	3	32	nt
Cc1ccc2c3c1C1(C(=O)N3C(C)(C)CC2C)C(C#N)=C(N)Oc2cc(O)ccc21 (stereo unspecified)	1	-5	-1	-4	26	49
Cc1ccc(S(=O)(=O)N2CCN(C(=O)c3n[nH]c4ccccc34)CC2)cc1	19	nt	nt	nt	nt	nt
Cc1cc(C(=O)NNC(=O)c2ccc(C)s2)c(C)o1	17	0	nt	-2	nt	nt
COc1cc(C(=O)OCC(=O)Nc2cccc(S(=O)(=O)N3CCCC3)c2)ccc1OCC(C)C	4	2	-5	-8	nt	nt
CCO[C@H]1OC(C(=O)N2CCN(C)CC2)=C[C@@H](C2CC2)[C@@H]1CCCO	12	-21	-11	-12	2	0
Cc1ccc2ncnc(Nc3ccccc3)c2c1	10	3	20	0	14	65*
C[N+]1(C2CCC3CCCC2C3O)CCCCC1 (stereo unspecified)	-6	-29	-10	9	16	-1
CCN1CCCC(OC(=O)c2cc(-c3ccc(C)cc3)nc3ccccc23)C1 (stereo unspecified)	8	26	-31	?	3	84*
COc1cc(CNCCN2CCOCC2)ccc1OCc1ccccc1Cl	6	36	2	15	22	92*
Cc1ccc(N2C(=O)C(Cl)=C(NCc3ccccc3)C2=O)c(C)c1	36	4	-13	-10	15	1
Cc1nn(C2CCS(=O)(=O)C2)c(Cl)c1/C=C/C(=O)OCC(=O)c1c[nH]c2ccccc12 (stereo unspecified)	10	-34	-2	-10	30	60*
CCN1CCCc2cc(CN(CCN3CCOCC3)C(=O)Nc3ccc(C)c(C)c3)ccc21	10	40	11	19	4	10
CC(=O)c1cccc2c(O)c(C3=Nc4ccccc4C3=O)[nH]c12	9	-9	-8	-24	12	99*

Assay outcomes deposited in PubChem BioAssay by several laboratories.
